# Screens: PubChem, several laboratories
# A selection: hits, their analogues and other compounds. The true share with any hit is near 1.3%.
# procasp7 counter = procaspase-7 activators, primary screen, counter-screen for procaspase-3 activator project, biochemical, absorbance, HTS, human; Caspase-7 (Homo sapiens), P55210; recombinant procaspase-7, Ac-DEVD-pNA absorbance 405 nm; D23A/D198A/D206A triple mutant, cannot self-cleave; scale: DMSO 0, 5 µM enzyme 100; activation, % at 8.5 µM; hit rate 0.093% among 330,000;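 active means percent activation above the screen-wide mean plus 3 SD, cut at about 25% in these data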
#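 signal = Epi-absorbance of released pNA at 405 nm, two timepoints | assay system = Uncleavable procaspase-7 mutant enzyme | reagent = Ac-DEVD-pNA substrate, 400 µM as added | times = 1 h enzyme–compound preincubation and 2 h substrate reaction, both 25 °C | benchmarks = low DMSO alone, high DMSO plus 5 µM PC-7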
# GRK2 aptamer HTS = compounds blocking aptamer binding on GRK2 – biochemical, human GRK2, bead flow cytometry, HTS, primary screen | Beta-adrenergic receptor kinase 1 (Homo sapiens), P25098 | inhibition of aptamer binding, % at 10 µM | hit rate 0.59% among 330,000 | FAM-aptamer displacement from GRK2;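 active means inhibition of aptamer binding above 40%, roughly 3 SD of noise, on plates passing a quality check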;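 further: median bead fluorescence of bound FAM aptamer so fluorescent compounds give negative values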
# Target sequence (P25098 whole entry, looked up): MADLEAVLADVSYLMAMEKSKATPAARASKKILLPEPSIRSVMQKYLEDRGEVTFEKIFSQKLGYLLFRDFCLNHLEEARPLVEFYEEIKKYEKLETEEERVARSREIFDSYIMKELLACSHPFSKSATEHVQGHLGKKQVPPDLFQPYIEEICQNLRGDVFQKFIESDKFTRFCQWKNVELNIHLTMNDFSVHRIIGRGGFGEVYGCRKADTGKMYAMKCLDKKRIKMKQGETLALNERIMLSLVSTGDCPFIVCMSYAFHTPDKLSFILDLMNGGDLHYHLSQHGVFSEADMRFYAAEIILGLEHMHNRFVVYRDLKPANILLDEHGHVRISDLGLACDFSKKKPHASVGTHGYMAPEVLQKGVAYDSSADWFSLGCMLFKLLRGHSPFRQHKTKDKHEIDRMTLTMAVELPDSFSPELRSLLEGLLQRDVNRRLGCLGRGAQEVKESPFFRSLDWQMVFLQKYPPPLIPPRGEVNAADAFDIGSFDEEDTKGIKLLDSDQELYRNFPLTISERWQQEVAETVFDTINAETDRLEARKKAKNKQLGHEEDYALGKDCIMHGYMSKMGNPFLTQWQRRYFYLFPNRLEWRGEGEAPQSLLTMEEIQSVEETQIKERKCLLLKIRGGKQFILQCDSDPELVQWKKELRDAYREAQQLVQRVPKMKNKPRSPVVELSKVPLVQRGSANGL
# VLA-4 inh = inhibition in human VLA-4 binding assay, primary screen, VLA-4 allosteric modulator project, MLPCN library, flow cytometry, VLA-4 expressing cells; Integrin alpha-4 (Homo sapiens), P13612; ligand binding flow cytometry; inhibition, % (about 7 µM as worked out from the volumes in the protocol); hit rate 0.2% among 330,000; AID 2557, 2010; in the data active means inhibition above about 50%
# proCasp3 act = activators of human procaspase-3 D3A mutant, primary screen, biochemical, absorbance, PC-3 D3A mutant, single concentration; Caspase-3 (Homo sapiens), P42574; recombinant procaspase-3 D3A, Ac-DEVD-pNA absorbance 405 nm; activation, % at 8.5 µM; hit rate 0.11% among 330,000; AID 463141, 2010;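 active means activation above the mean of all tested compounds plus 3 SD, cut at about 21% in these data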;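 further: 0% = DMSO alone and 100% = DMSO wells spiked with extra 5 µM PC-3 D3A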
#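 Assay system: Autoprocessing-dead procaspase-3 D3A mutant enzyme; also added: Ac-DEVD-pNA; doses: one concentration, 8.5 µM nominal, 0.8% DMSO; times: 1 h compound preincubation, 2 h substrate hydrolysis at 25 °C; technique: 405 nm absorbance of p-nitroaniline, reads at 0 and 120 min; measure: % activation between DMSO and enzyme-spiked controls; repeats: single replicate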
# Lipid droplet = inhibitors of hepatocyte lipid droplet formation, primary screen, imaging, high-throughput imaging, BODIPY stain | inhibition, % at 6.5 µM | hit rate 0.4% among 240,000 | AML12 mouse hepatocytes, oleate lipid droplets;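 active means lipid droplet intensity inhibited by at least 50%, with more than 500 cells counted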
#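 Test system: AML12 mouse liver cells; schedule: overnight exposure; technique: high-content imaging of BODIPY-stained droplets and DAPI nuclei; read-out: % inhibition of corrected integrated BODIPY droplet signal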
# GASC-1 inh = inhibitors of GASC-1 histone demethylase, primary screen, biochemical, fluorescence, DELFIA europium. AID 2099, 2009. inhibition, % at 2.35 µM. Lysine-specific demethylase 4C (Homo sapiens), Q9H3R0. GST-JMJD2C(1-420) H3K9me3 demethylation. hit rate 0.069% among 330,000;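 active means more than half of a compound's replicate wells show inhibition beyond 50%, single wells judged on their own value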;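 further: signal counts dimethyl H3K9 product captured on neutravidin plate; 0% = median of DMSO wells and 100% = 0.3 times that DMSO median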
# GRK2 inh confirm = GRK2 aptamer-displacing inhibitors, retest, confirmation, biochemical, cherry pick 1, bead flow cytometry. shares compounds with GRK2 aptamer HTS. bead-bound GRK2, FAM-aptamer displacement. aptamer displacement, % at 10 µM. hit rate 4% among 2,000. AID 504451, 2011;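 active means aptamer displacement above 40%, near three times the noise of non-fluorescent compounds, on plates passing quality checks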;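 further: negative values mostly reflect intrinsic compound fluorescence rather than true enhancement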
# Aptamer quench 1 = quenches fluorescent RNA aptamer, GRK2 hit artifact. shares compounds with GRK2 aptamer HTS. Fluorescent RNA aptamer beads, quenching, flow cytometry; active compounds read high. fluorescence change (kMESF span), kMESF (no concentration beside the values). 110 tested, under 10 active. AID 504521;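 active means compounds whose bead fluorescence drops by more than 37 kMESF across the dose range, marking them as dye quenchers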
# Aptamer quench SP = quenches fluorescent RNA aptamer, GRK2 hit artifact; fluorescence response (% of DMSO), % at 10 µM; Carboxyfluorescein RNA aptamer on beads, flow cytometry quenching; active compounds read low; 2,000 tested, under 10 active; shares compounds with GRK2 aptamer HTS;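 active means compounds that quench the bead-bound fluorescent RNA probe, cutting fluorescence to under half of the solvent control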;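 further: counterscreen run without GRK2 so only probe quenching by compound is measured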
# GRK2 CP2 = GRK2 aptamer-displacing inhibitors, hit retest, confirmation, biochemical, cherry pick 2, bead flow cytometry; AID 504782, 2011; bead-bound GRK2, FAM-aptamer displacement; shares compounds with GRK2 aptamer HTS; inhibition of aptamer binding, % at 10 µM; 360 tested, under 10 active;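 active means inhibition of aptamer binding above 40%, about triple the noise seen with nonglowing compounds, on plates passing quality control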;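 further: negative values mostly come from compounds that fluoresce themselves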
# FAM quench SP = quenches fluorescent RNA aptamer, GRK2 hit artifact. shares compounds with GRK2 aptamer HTS. carboxyfluorescein RNA aptamer beads, flow cytometry quenching; active compounds read low. fluorescence response vs DMSO, % at 10 µM. 360 tested, under 10 active;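 active means response vs DMSO under 50%, meaning signal dropped by over half, treated as fluorescence quencher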;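 further: labelled aptamer on streptavidin beads without GRK2 as a quench counter-screen; 100% = bead fluorescence of DMSO wells and lower means quenching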
# Numbers without * were called inactive; . = no result given.
SMILES,procasp7 counter,GRK2 aptamer HTS,VLA-4 inh,proCasp3 act,Lipid droplet,GASC-1 inh,GRK2 inh confirm,Aptamer quench SP,others
COC(=O)C1=C(c2ccc(OC)c(OC)c2)C[C@@H]2CC[C@H]1N2C(=O)NC1CC1,2.4,0.0,0.0,-3.4,.,1.7,.,.,
CC(=Nc1ccc2c(c1)CCC2)c1c(O)n(C2CCCCC2)c(=O)[nH]c1=O,1.7,0.0,-3.6,-0.1,.,-6.5,.,.,
CCC(=Nc1ccc2c(c1)CCC2)c1c(O)n(C2CCCCC2)c(=O)[nH]c1=O,-7.6,100.0*,0.0,1.1,.,5.7,0.9,108.2,
CN1CCN(c2ccc(C(N)=O)cc2N)CC1,7.3,43.0*,13.4,-1.5,.,-0.8,-1.5,101.5,
O=c1[nH]c(=O)n(Cc2ccco2)c(O)c1C=NCc1ccc2c(c1)OCO2,9.5,0.0,-4.3,-0.3,.,-1.3,0.8,102.2,
COC(=O)C1=C(c2ccc(C(C)=O)cc2)C[C@@H]2CC[C@H]1N2C(=O)NC1CC1,-1.3,0.0,-3.3,8.5,.,0.0,.,.,
C[CH2][Hg][S]c1ccccc1C(=O)O,-31.7,0.0,35.1,-12.5,.,.,.,.,
O=C1NC(=O)N(c2ccc3c(c2)OCO3)C(=O)/C1=C/c1ccc(N2CCCCC2)o1,-18.9,0.0,-16.7,-5.8,.,10.3,.,.,
CCN1/C(=C\C=C\C2=[N+](CC)c3ccccc3C2(C)C)C(C)(C)c2ccccc21,6.4,70.0*,.,4.5,-169.6,-13.2,23.8,99.6,
CC(C)N1C(=O)/C(=C/C=C/c2ccco2)C(=O)N(Cc2ccco2)C1=O,-9.3,16.0,12.3,-0.2,.,-14.5,11.0,102.9,
C[C@]12CCC3C(CCC4=C/C(=N/OCC(=O)NC(CCC(N)=O)C(=O)O)CC[C@@]43C)C1CCC2O (some centres not stated),4.2,0.0,5.0,5.0,-19.3,-9.6,3.2,98.7,
CC[n+]1c(/C=C/N(C)c2ccccc2)sc2ccc(Cl)cc21,-15.8,92.0*,-419.4,-5.9,.,13.7,41.4*,107.7,Aptamer quench 1=25.5
O=C1NC(=O)N(c2ccc3c(c2)OCO3)C(=O)/C1=C\c1ccc(-c2ccccc2C(=O)O)o1,-21.0,60.0*,5.0,-5.9,-1.8,13.6,47.4*,96.1,Aptamer quench 1=4.3
COC(=O)c1ccc(NC(=O)NC(=O)Oc2ccccc2)cc1,4.5,81.0*,38.9,0.9,.,8.5,-0.6,97.7,
NCCc1c[nH]c2ccccc12,11.8,62.0*,-4.4,4.0,17.0,.,-6.5,99.6,
CCCCn1c(O)c(C=NCc2ccc3c(c2)OCO3)c(=O)[nH]c1=O,3.0,94.0*,-0.9,-6.3,19.3,4.5,-1.0,96.3,
O=C(Nc1ccccc1)Oc1ccccc1,2.9,3.0,11.3,-2.9,-0.1,-9.1,.,.,
CCOc1ccccc1-n1c(O)c(C=Nc2ccc(N(CC)CC)cc2)c(=O)[nH]c1=O,-22.1,1.0,2.1,-5.9,.,6.5,.,.,
N#CCCn1cc(C(=O)Nc2ccc([N+](=O)[O-])cc2)c(-c2ccc3c(c2)OCCO3)n1,-10.4,66.0*,23.1,3.5,7.9,0.2,.,.,GRK2 CP2=21.6;FAM quench SP=100.0
Cc1ccc(N2C(=O)NC(=O)/C(=C\c3ccc([N+](=O)[O-])o3)C2=O)cc1,-15.9,40.0,-11.0,-4.3,5.4,-16.0,.,.,
CN1CCN(c2nc3ccccc3o2)CC1,6.2,0.0,0.3,4.3,0.9,4.4,.,.,
NC(=O)C1CCN(/C=C2\C(=O)NC(=O)N(Cc3ccco3)C2=O)CC1,-6.5,47.0*,6.3,4.1,1.0,0.8,19.5,99.0,
COc1ccccc1-n1c(O)c(C=NCc2ccc3c(c2)OCO3)c(=O)[nH]c1=O,9.6,1.0,3.6,-9.0,-4.7,2.7,.,.,
CCCCCCC(Cl)(Cn1ccnc1)c1ccccc1 (configuration not stated),-0.6,3.0,18.2,-5.5,.,-8.4,.,.,
C[C@]12CCC3C(CCC4=C/C(=N/OCC(=O)NC(CCC(=O)O)C(=O)O)CC[C@@]43C)C1CCC2O (some centres not stated),-1.1,0.0,2.6,-5.0,.,1.4,.,.,
SMILES,procasp7 counter,GRK2 aptamer HTS,VLA-4 inh,proCasp3 act,Lipid droplet,GASC-1 inh,GRK2 inh confirm,Aptamer quench SP,others
O=C(O)c1cccc2c1NC(C(=O)O)C1CC(Sc3ccccc3[N+](=O)[O-])C(Cl)C21 (configuration not stated),-32.2,60.0*,13.1,-20.6,7.1,4.8,41.0*,104.3,Aptamer quench 1=8.5
C#CCOC(=O)C1=CCCN(C)C1,-0.1,1.0,14.9,5.8,.,.,.,.,
O=C(c1cc(F)ccc1F)C1CCCN(CCCc2ccccc2)C1 (configuration not stated),-1.7,0.0,8.3,4.3,-12.0,0.4,.,.,
CN(C(=O)COC(=O)c1cn(C)c2ccccc12)C1CCCCC1,2.1,0.0,14.6,1.2,.,17.3,.,.,
CCN(CC)c1ccc(N=Cc2c(O)n(-c3ccccc3C)c(=O)[nH]c2=O)cc1,-25.4,27.0,-59.5,-12.0,-1.2,4.3,0.4,107.2,
Cc1ccc(NC(=O)c2cn(CCC#N)nc2-c2ccc3c(c2)OCCO3)c([N+](=O)[O-])c1,-2.6,3.0,9.6,-6.4,-25.7,2.6,.,.,
CN/C=C(/Cl)P(=O)(OC(C)C)OC(C)C,1.7,2.0,-5.8,-4.4,.,.,.,.,
